For assay [1], the species on record is Rattus norvegicus. Put plainly: Potency of compound in 1-trained rats. Type of assay: functional.
For assay [2], the species on record is Rattus norvegicus. The assay is described as follows: Potency of compound in 1-trained rats measured as ED50 relative to LSD. Type of assay: functional.
The test system of assay [3] is Rattus norvegicus. The assay is described as follows: Percentage of animals selecting drug lever at a dose 186 nmol/kg. Type of assay: functional. In short, it runs like this:
(§1)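 Two-lever drug discrimination in rats trained to tell ip LSD tartrate (0.08 mg/kg, 186 nmol/kg, 30 min pretreatment) from saline, FR50 food schedule. Test drugs were given ip in saline. Test sessions ran under extinction and ended at 50 presses on one lever. Read-out was the percentage of rats selecting the drug lever at each dose; an 85% accuracy criterion applied.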

In assay [4] the test system is Rattus norvegicus. Put plainly: Percentage of animals selecting drug lever at a dose 279 nmol/kg. Type of assay: functional. The procedure, abridged: as §1
For assay [5], the system named is Rattus norvegicus. Put plainly: Percentage of animals selecting drug lever at a dose 301 nmol/kg. Type of assay: functional. The procedure, abridged: as §1
The subject of assay [6] is Rattus norvegicus. The assay is described as follows: Percentage of animals selecting drug lever at a dose 47nmol/kg. The class given is functional. The procedure, abridged: as §1
Assay [7] relates to Rattus norvegicus. The assay is described as follows: Percentage of animals selecting drug lever at a dose 93 nmol/kg. The class given is functional. In short, it runs like this:
as §1

In assay [8] the test system is Rattus norvegicus. The assay is described as follows: Percentage of animals selecting drug lever at a dose 139 nmol/kg. The class given is functional. In short, it runs like this:
as §1

The subject of assay [9] is Rattus norvegicus. The assay is described as follows: Percentage of animals selecting drug lever at a dose 163 nmol/kg. The class given is functional. In short, it runs like this: as §1
For assay [10], the system named is Rattus norvegicus. The assay is described as follows: Percentage of animals selecting drug lever at a dose 290 nmol/kg. Type of assay: functional. The procedure, abridged:
as §1

For assay [11], the system named is Rattus norvegicus. Put plainly: Percentage of animals selecting drug lever at a dose 372 nmol/kg. Type of assay: functional. In short, it runs like this:
as §1

For assay [12], the system named is Rattus norvegicus. Put plainly: Percentage of animals selecting drug lever at a dose 465 nmol/kg. The class given is functional. In short, it runs like this: as §1
For assay [13], the target named is T1, Serotonin receptor 2a and 2b (5HT2A and 5HT2B) (Rattus norvegicus, UniProt P30994+P14842). Put plainly: Affinity in displacing [125I](R)-DOI from rat cortical homogenate 5-hydroxytryptamine 2 receptor. In short, it runs like this: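 Male Sprague-Dawley rat frontal cortex homogenate (pooled from 10–20 rats, sucrose-washed, preincubated twice at 37 °C). Membranes at 200–400 µg protein in 50 mM Tris HCl pH 7.4 with 0.5 mM EDTA, 0.1% ascorbate, 10 µM pargyline and 10 mM MgCl2. Displacement of 0.25 nM [125I]-(R)-DOI, 15 min at 37 °C, then filtered and gamma-counted. Triplicates; Ki from 3–4 experiments.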

The target of assay [14] is T2, 5-hydroxytryptamine receptor 1A (Rattus norvegicus, UniProt P19327).
T2 sequence (P19327 whole entry): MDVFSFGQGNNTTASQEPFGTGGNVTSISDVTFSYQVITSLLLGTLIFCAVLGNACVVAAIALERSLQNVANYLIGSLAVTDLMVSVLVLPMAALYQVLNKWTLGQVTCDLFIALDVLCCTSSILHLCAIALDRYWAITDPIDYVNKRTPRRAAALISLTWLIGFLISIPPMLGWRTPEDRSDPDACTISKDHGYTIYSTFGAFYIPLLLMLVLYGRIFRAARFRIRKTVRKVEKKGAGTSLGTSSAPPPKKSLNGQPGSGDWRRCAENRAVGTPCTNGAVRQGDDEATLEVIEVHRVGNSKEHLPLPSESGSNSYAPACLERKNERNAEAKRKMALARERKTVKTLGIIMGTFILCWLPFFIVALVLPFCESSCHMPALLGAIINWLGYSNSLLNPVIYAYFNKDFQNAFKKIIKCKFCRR
The assay is described as follows: Affinity in displacing [3H]8-OH-DPAT from rat hippocampal 5-hydroxytryptamine 1A receptor. The class given is tissue-based, Hippocampus. The procedure, abridged:
(§2)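 Male Sprague-Dawley rat hippocampal homogenate (pooled from 10–20 rats, sucrose-washed, preincubated twice at 37 °C). Membranes at 200–400 µg protein in 50 mM Tris HCl pH 7.4 with 0.5 mM EDTA, 0.1% ascorbate and 10 µM pargyline. Displacement of 1.0 nM [3H]-8-OH-DPAT, 10 min at 37 °C, then filtered. Nonspecific binding defined with 10 µM serotonin. Triplicates; 3–4 experiments.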

The target in assay [15] is T1, Serotonin receptor 2a and 2b (5HT2A and 5HT2B). The assay is described as follows: Affinity in displacing [125I](R)-DOI from rat cortical homogenate 5-HT2 receptor. In short, it runs like this: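 Male Sprague-Dawley rat frontal cortex homogenate (pooled from 10–20 rats, sucrose-washed, preincubated twice at 37 °C). Membranes at 200–400 µg protein in 50 mM Tris HCl pH 7.4 with 0.5 mM EDTA, 0.1% ascorbate, 10 µM pargyline and 10 mM MgCl2. Triplicates; Ki from 3–4 experiments.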

The target in assay [16] is T2, 5-hydroxytryptamine receptor 1A. The assay is described as follows: Affinity in displacing [3H]8-OH-DPAT from rat hippocampal 5-HT1A receptor. The class given is tissue-based, Hippocampus. The procedure, abridged:
as §2

For assay [17], the system named is Rattus norvegicus. The assay is described as follows: Percentage of animals selecting drug lever at a dose 23 nmol/kg. The class given is functional. The procedure, abridged: as §1
In assay [18] the test system is Rattus norvegicus. The assay is described as follows: Percentage of animals selecting drug lever at a dose 12 nmol/kg. Type of assay: functional. In short, it runs like this: as §1
Assay [19] concerns Rattus norvegicus. Put plainly: Percentage of animals selecting drug lever at a dose 6 nmol/kg. Type of assay: functional. In short, it runs like this:
as §1

The ED50 is the dose at which the effect has come halfway, by size or by number of responders. A higher ED50 goes with weaker potency. As usually defined, the Ki is the equilibrium dissociation constant of an inhibitor or competing ligand from its target. High values mean weaker binding, low ones tighter binding.

Take `CN1C[C@H](C(=O)N2CCCC2)C=C2c3cccc4[nH]cc(c34)C[C@H]21`: it took a dose of 0.168 µmol/kg to reach the 50% effect level in the assay listed under Rattus norvegicus [1] (ED50). The compound also returned a Relative potency in the assay listed under Rattus norvegicus [2] of 0.16. Moreover, the SDL with Rattus norvegicus [3] was 60%; with Rattus norvegicus [4] it was 67%; in the assay on Rattus norvegicus [5], 82%; in the assay with Rattus norvegicus [6], 22%; in the assay on Rattus norvegicus [7], 22%; with Rattus norvegicus [8] it was 27%. Besides, the SDL in the assay with Rattus norvegicus [9] came to 40%.
Turning to `CC[C@H](C)NC(=O)[C@@H]1C=C2c3cccc4[nH]cc(c34)C[C@H]2N(C)C1`, the 50% effect level in the assay filed under Rattus norvegicus [1] (ED50) was put at a dose of 0.124 µmol/kg. In the assay filed under Rattus norvegicus [2], this compound returned a Relative potency of 0.22. The SDL was 75% in the assay with Rattus norvegicus [3]; 67% in the assay on Rattus norvegicus [10]; 75% with Rattus norvegicus [11]; 100% in the assay on Rattus norvegicus [12]; 13% in the assay with Rattus norvegicus [6]; 50% with Rattus norvegicus [7]. Also, the values for the inhibition constant Ki in assay [13] and in [14] were 7.76 nM and 4.61 nM, respectively.
With `CC[C@@H](C)NC(=O)[C@@H]1C=C2c3cccc4[nH]cc(c34)C[C@H]2N(C)C1`, the Ki was determined as 2.63 nM in [15] and 2.01 nM in assay [16]. This compound came in with an ED50 in the assay filed under Rattus norvegicus [1] of 0.033 µmol/kg. Further, in the assay listed under Rattus norvegicus [2], the Relative potency was found to be 0.82. The SDL in the assay with Rattus norvegicus [3] came to 88%; in the assay with Rattus norvegicus [17] it was 50%; in the assay on Rattus norvegicus [6], 75%; in the assay on Rattus norvegicus [7] it was 75%; with Rattus norvegicus [18] it was 13%.
In turn, `CCN(CC)C(=O)[C@@H]1C=C2c3cccc4[nH]cc(c34)C[C@H]2N(C)C1` [LYSERGIDE] showed an inhibition constant (Ki) in assay [16] of 5.05 nM. The 50% effect level in the assay listed under Rattus norvegicus [1] (ED50) was put at a dose of 0.0275 µmol/kg. The SDL is listed as 36% in the assay on Rattus norvegicus [17], 78% in the assay on Rattus norvegicus [6], 0% with Rattus norvegicus [19] and 100% in the assay on Rattus norvegicus [7].

The record behind these values is ChEMBL document CHEMBL1126136, “Stereoselective LSD-like activity in d-lysergic acid amides of (R)- and (S)-2-aminobutane” (J Med Chem, 1992).
